Source: ChEMBL document CHEMBL1275447 (Antimicrob Agents Chemother, 2008)
≈ marks a conversion by molar mass, not a printed value. Calls of active or inactive are those of the source. The rule behind the calls is not given here.

Tests used:
Pseudomonas aeruginosa [1] = assay: Antibacterial activity against Pseudomonas aeruginosa isolate 993 by microdilution method; type: functional
Pseudomonas aeruginosa [2] = assay: Antibacterial activity against Pseudomonas aeruginosa isolate 935 by microdilution method; type: functional
Method in brief: (§1)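 CLSI broth microdilution in cation-adjusted Mueller-Hinton broth (20–25 mg/liter Ca, 10–12.5 mg/liter Mg). Standard inoculum 10⁵ CFU/ml, incubated in ambient air. Clinical hospital isolates.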

Pseudomonas aeruginosa [3] = assay: Antibacterial activity against Pseudomonas aeruginosa isolate 1005 by microdilution method; type: functional; method in brief: as §1
Pseudomonas aeruginosa [4] = assay: Antibacterial activity against Pseudomonas aeruginosa isolate 906 by microdilution method; type: functional
Pseudomonas aeruginosa [5] = assay: Antibacterial activity against Pseudomonas aeruginosa isolate 979 by microdilution method; type: functional
Pseudomonas aeruginosa [6] = assay: Antibacterial activity against Pseudomonas aeruginosa isolate 1036 by microdilution method; type: functional
Pseudomonas aeruginosa [7] = assay: Antibacterial activity against Pseudomonas aeruginosa isolate 988 by microdilution method; type: functional
[8] = fT>MIC in human infected with Pseudomonas aeruginosa isolate 869 at 500 mg administered as 1 hr infusion; type: functional
[9] = fT>MIC in human infected with Pseudomonas aeruginosa isolate 886 at 500 mg administered as 1 hr infusion; type: functional
[10] = fT>MIC in human infected with Pseudomonas aeruginosa isolate 1060 at 500 mg administered as 1 hr infusion; type: functional
[11] = fT>MIC in human infected with Pseudomonas aeruginosa isolate 1006 at 500 mg administered as 1 hr infusion; type: functional
[12] = fT>MIC in human infected with Pseudomonas aeruginosa isolate 869 at 500 mg administered as 4 hr infusion; type: functional
[13] = fT>MIC in human infected with Pseudomonas aeruginosa isolate 886 at 500 mg administered as 4 hr infusion; type: functional
[14] = fT>MIC in human infected with Pseudomonas aeruginosa isolate 1082 at 500 mg administered as 4 hr infusion; type: functional
[15] = fT>MIC in human infected with Pseudomonas aeruginosa isolate 1050 at 500 mg administered as 4 hr infusion; type: functional
[16] = fT>MIC in human infected with Pseudomonas aeruginosa isolate 896 at 500 mg administered as 4 hr infusion; type: functional
[17] = fT>MIC in human infected with Pseudomonas aeruginosa isolate 988 at 500 mg administered as 4 hr infusion; type: functional
[18] = fT>MIC in human infected with Pseudomonas aeruginosa isolate 1006 at 500 mg administered as 4 hr infusion; type: functional
[19] = fT>MIC in human infected with Pseudomonas aeruginosa isolate 927 at 500 mg administered as 4 hr infusion; type: functional
[20] = fT>MIC in neutropenic mouse infected with Pseudomonas aeruginosa isolate 869 at 500 mg administered as 1 hr infusion; type: functional
Method in brief: (§2)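 Free-drug time above MIC simulated from one-compartment mouse serum PK (25.2% protein binding). The mice were cyclophosphamide-neutropenic and uranyl nitrate-renally impaired. Regimen was subcutaneous 10, 15, 2.5, 1.25, 0.5, 0.25 mg/kg at 0, 0.5, 2.5, 4, 5.5, 7 h, repeated every 8 h over 24 h.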

[21] = fT>MIC in neutropenic mouse infected with Pseudomonas aeruginosa isolate 886 at 500 mg administered as 1 hr infusion; type: functional; method in brief: as §2
[22] = fT>MIC in neutropenic mouse infected with Pseudomonas aeruginosa isolate 979 at 500 mg administered as 1 hr infusion; type: functional; method in brief: as §2
[23] = fT>MIC in neutropenic mouse infected with Pseudomonas aeruginosa isolate 944 at 500 mg administered as 1 hr infusion; type: functional; method in brief: as §2
[24] = fT>MIC in neutropenic mouse infected with Pseudomonas aeruginosa isolate 1050 at 500 mg administered as 1 hr infusion; type: functional; method in brief: as §2
[25] = fT>MIC in neutropenic mouse infected with Pseudomonas aeruginosa isolate 1060 at 500 mg administered as 1 hr infusion; type: functional; method in brief: as §2
[26] = fT>MIC in neutropenic mouse infected with Pseudomonas aeruginosa isolate 1062 at 500 mg administered as 4 hr infusion; type: functional
Method in brief: (§3)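 Mouse fT>MIC was modelled with first-order one-compartment serum PK and 25.2% binding. Mice were neutropenic (cyclophosphamide) with uranyl nitrate renal impairment. Subcutaneous doses were 5.5, 2.25, 4.5, 4.5, 4.5, 4.5, 0.75, 0.375 mg/kg at 0, 0.5, 1.5, 2.5, 3.5, 4.5, 6, 7.5 h per 8-h interval over 24 h.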

[27] = fT>MIC in neutropenic mouse infected with Pseudomonas aeruginosa isolate 931 at 500 mg administered as 4 hr infusion; type: functional; method in brief: as §3
[28] = fT>MIC in neutropenic mouse infected with Pseudomonas aeruginosa isolate 927 at 500 mg administered as 4 hr infusion; type: functional; method in brief: as §3
[29] = Tmax in Pseudomonas aeruginosa ATCC 27853 infected neutropenic ICR mouse at 150 mg/kg, sc administered as single dose 2 hrs postinfection by HPLC; type: ADME, organism-based; set-up: dose 150 mg/kg, route subcutaneous; conditions: in vivo
Method in brief: (§4)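 Neutropenic mice (cyclophosphamide ip 150 and 100 mg/kg, 4 and 1 days before inoculation) with uranyl nitrate 5 mg/kg ip 3 days before, for renal impairment. Thigh infection with ATCC 27853 at 10⁶ CFU/ml, 0.1 ml per thigh. Single sc doses 2 h later. Intracardiac blood from 6–12 mice per time point, eight time points over 4 h. Serum assayed by HPLC (linear 0.5–40 μg/ml). One-compartment first-order fit.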

[30] = AUC (0 to 24 hrs) in Pseudomonas aeruginosa ATCC 27853 infected neutropenic ICR mouse at 10 mg/kg, sc administered as single dose 2 hrs postinfection; type: ADME, organism-based; set-up: time < 24 hr, dose 10 mg/kg, route subcutaneous; conditions: plasma; method in brief: as §4
[31] = AUC (0 to 24 hrs) in Pseudomonas aeruginosa ATCC 27853 infected neutropenic ICR mouse at 150 mg/kg, sc administered as single dose 2 hrs postinfection; type: ADME, organism-based; set-up: time < 24 hr, dose 150 mg/kg, route subcutaneous; conditions: plasma; method in brief: as §4
[32] = Elimination rate constant in Pseudomonas aeruginosa ATCC 27853 infected neutropenic ICR mouse at 150 mg/kg, sc administered as single dose 2 hrs postinfection; type: ADME, organism-based; set-up: dose 150 mg/kg, route subcutaneous; conditions: in vivo; method in brief: as §4
[33] = Half-life in Pseudomonas aeruginosa ATCC 27853 infected neutropenic ICR mouse at 10 mg/kg, sc administered as single dose 2 hrs postinfection; type: ADME, organism-based; set-up: dose 10 mg/kg, route subcutaneous; conditions: in vivo; method in brief: as §4
[34] = Clearance in Pseudomonas aeruginosa ATCC 27853 infected neutropenic ICR mouse at 50 mg/kg, sc administered as single dose 2 hrs postinfection; type: ADME, organism-based; set-up: dose 50 mg/kg, route subcutaneous; conditions: in vivo; method in brief: as §4
[35] = Cmax in Pseudomonas aeruginosa ATCC 27853 infected neutropenic ICR mouse at 500 mg administered as 1 hr infusion; type: ADME, organism-based; set-up: dose 500 mg; conditions: in vivo, iv
[36] = Cmax in healthy human at 500 mg administered as 1 hr infusion; type: ADME, organism-based; set-up: dose 500 mg; conditions: in vivo, iv
[37] = Cmax in Pseudomonas aeruginosa ATCC 27853 infected neutropenic ICR mouse at 5.5, 2.25, 4.5, 4.5, 4.5, 4.5, 0.75, and 0.375 mg/kg given at 0, 0.5, 1.5, 2.5, 3.5, 4.5, 6, and 7.5 h over 24 h; type: ADME, organism-based; set-up: dose 0.375 mg/kg; conditions: in vivo
Pseudomonas aeruginosa [38] = assay: Antibacterial activity against Pseudomonas aeruginosa isolate 931 at 4 ug/ml after 24 hrs; type: functional, organism-based
Pseudomonas aeruginosa [39] = assay: Antibacterial activity against Pseudomonas aeruginosa isolate 931 by fractionation study; type: functional
Pseudomonas aeruginosa [40] = assay: Antibacterial activity against Pseudomonas aeruginosa isolate 1050 by fractionation study; type: functional

C[C@@H](O)[C@H]1C(=O)N2C(C(=O)O)=C(S[C@@H]3CN[C@H](CNS(N)(=O)=O)C3)[C@H](C)[C@H]12 [DORIPENEM]
MIC (Pseudomonas aeruginosa [1]): 0.125 µg/mL (≈ 0.297 µM)
MIC (Pseudomonas aeruginosa [2]): 1 µg/mL (≈ 2.38 µM)
MIC (Pseudomonas aeruginosa [3]): 1 µg/mL (≈ 2.38 µM)
MIC (Pseudomonas aeruginosa [4]): 2 µg/mL (≈ 4.76 µM)
MIC (Pseudomonas aeruginosa [5]): 2 µg/mL (≈ 4.76 µM)
MIC (Pseudomonas aeruginosa [6]): 2 µg/mL (≈ 4.76 µM)
MIC (Pseudomonas aeruginosa [7]): 8 µg/mL (≈ 19 µM)
fT>MIC [8]: 90%
fT>MIC [9]: 90%
fT>MIC [10]: 27.5%
fT>MIC [11]: 17.5%
fT>MIC [12]: 100%
fT>MIC [13]: 100%
fT>MIC [14]: 80%
fT>MIC [15]: 55%
fT>MIC [16]: 0%
fT>MIC [17]: 0%
fT>MIC [18]: 0%
fT>MIC [19]: 0%
fT>MIC [20]: 90%
fT>MIC [21]: 90%
fT>MIC [22]: 42.5%
fT>MIC [23]: 30%
fT>MIC [24]: 30%
fT>MIC [25]: 30%
fT>MIC [26]: 95%
fT>MIC [27]: 52.5%
fT>MIC [28]: 0%
Tmax [29]: 13.2 min
AUC(0-t) at 24 h [30]: 13500 ng·h/mL
AUC(0-t) at 24 h [31]: 168000 ng·h/mL
k el at 2 h [32]: 0.000433 s⁻¹
half-life [33]: 24.6 min
CL/F [34]: 13.1 mL/min/kg
Cmax [35]: 28400 ng/mL
Cmax [36]: 21800 ng/mL
Cmax [37]: 7990 ng/mL
Activity (Pseudomonas aeruginosa [38]): inactive
MIC (Pseudomonas aeruginosa [39]): 3 µg/mL (≈ 7.13 µM)
MIC (Pseudomonas aeruginosa [40]): 4 µg/mL (≈ 9.51 µM)
